In ChEMBL document CHEMBL5032510, “Identification of Novel Fused Heteroaromatics-Based MALT1 Inhibitors by High-Throughput Screening to Treat B Cell Lymphoma” (J Med Chem, 2021):
Activity calls are given as the source filed them. No cut-off for these calls is given here.

Experiments:
[1] = molecular target: T1, Mucosa-associated lymphoid tissue lymphoma translocation protein 1 (Homo sapiens, UniProt Q9UDY8); assay: Inhibition of N-terminal his-tagged GCN4 leucine zipper fused human MALT1 […] expressed in Escherichia coli using Ac-LVSR-AMC as substrate by HTS assay
T1 sequence (Q9UDY8 whole entry): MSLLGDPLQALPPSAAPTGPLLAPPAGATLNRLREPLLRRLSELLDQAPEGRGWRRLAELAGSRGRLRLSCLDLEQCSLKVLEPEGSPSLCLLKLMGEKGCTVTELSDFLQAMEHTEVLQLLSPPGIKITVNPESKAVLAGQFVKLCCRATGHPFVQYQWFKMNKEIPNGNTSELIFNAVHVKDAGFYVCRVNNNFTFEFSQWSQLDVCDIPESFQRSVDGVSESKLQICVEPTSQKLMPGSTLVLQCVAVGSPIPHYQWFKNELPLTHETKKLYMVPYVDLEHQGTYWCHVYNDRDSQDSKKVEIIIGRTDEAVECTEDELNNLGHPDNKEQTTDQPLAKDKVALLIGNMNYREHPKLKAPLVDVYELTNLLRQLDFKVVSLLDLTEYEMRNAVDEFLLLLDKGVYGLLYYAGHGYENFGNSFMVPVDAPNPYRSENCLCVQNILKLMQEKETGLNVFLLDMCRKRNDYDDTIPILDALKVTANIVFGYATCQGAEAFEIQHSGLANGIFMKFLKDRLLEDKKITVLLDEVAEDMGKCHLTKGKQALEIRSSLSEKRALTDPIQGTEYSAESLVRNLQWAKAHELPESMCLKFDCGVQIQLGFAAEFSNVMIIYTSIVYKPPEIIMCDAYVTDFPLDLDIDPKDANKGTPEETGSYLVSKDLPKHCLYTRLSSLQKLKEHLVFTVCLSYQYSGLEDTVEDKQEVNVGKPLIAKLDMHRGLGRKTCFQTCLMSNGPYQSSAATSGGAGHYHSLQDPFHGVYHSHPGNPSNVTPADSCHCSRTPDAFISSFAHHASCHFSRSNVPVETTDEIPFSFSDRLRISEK

[2] = Antiproliferative activity against human HBL1 cells assessed as inhibition of cell growth incubated for 72 hrs by Celltiter-Glo luminescent assay; assay type: functional
Method in brief: (§1)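 Exponentially growing cells were seeded at 1 × 10⁴ per 100 μL. HBL-1 and TMD8 were kept in RPMI with 10% FBS, 2 mM glutamine and 10 mM HEPES; OCI-LY1 in Iscove's medium with 20% FBS; all at 37 °C and 5% CO2. Cells were exposed to DMSO or 2-fold serial dilutions from 100 μM for 72 h, in triplicate on one plate. CellTiter-Glo luminescence was read after 1 h. Growth inhibition was calculated against control, accounting for initial cell number, and GI50 was fitted.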

[3] = test system: TMD8; assay: Antiproliferative activity against human TMD8 cells assessed as inhibition of cell growth incubated for 72 hrs by Celltiter-Glo luminescent assay; assay type: functional; method in brief: as §1
[4] = Induction of apoptosis in human HBL1 cells assessed as dead cells at 5 uM measured after 24 hrs by Annexin V-FITC/ Propidium iodide staining based flow cytometry (reference value: 2.32%); assay type: functional
[5] = test system: TMD8; assay: Induction of apoptosis in human TMD8 cells assessed as early apoptotic cells at 5 uM measured after 24 hrs by Annexin V-FITC/ Propidium iodide staining based flow cytometry (reference value: 6.97%); assay type: functional
[6] = test system: TMD8; assay: Induction of apoptosis in human TMD8 cells assessed as early apoptotic cells at 10 uM measured after 24 hrs by Annexin V-FITC/ Propidium iodide staining based flow cytometry (reference value: 6.97%); assay type: functional
[7] = test system: TMD8; assay: Induction of apoptosis in human TMD8 cells assessed as late apoptotic cells at 2 uM measured after 24 hrs by Annexin V-FITC/ Propidium iodide staining based flow cytometry (reference value: 2.19%); assay type: functional
[8] = test system: TMD8; assay: Induction of apoptosis in human TMD8 cells assessed as dead cells at 5 uM measured after 24 hrs by Annexin V-FITC/ Propidium iodide staining based flow cytometry (reference value: 0 %); assay type: functional
[9] = test system: TMD8; assay: Induction of apoptosis in human TMD8 cells assessed as dead cells at 10 uM measured after 24 hrs by Annexin V-FITC/ Propidium iodide staining based flow cytometry (reference value: 0%); assay type: functional
[10] = test system: OCI-Ly1; assay: Induction of apoptosis in human OCI-Ly1 cells assessed as viable cells at 5 uM measured after 24 hrs by Annexin V-FITC/ Propidium iodide staining based flow cytometry (reference value: 97.8%); assay type: functional; conditions: read-out: Activity
[11] = test system: OCI-Ly1; assay: Induction of apoptosis in human OCI-Ly1 cells assessed as early apoptotic cells at 10 uM measured after 24 hrs by Annexin V-FITC/ Propidium iodide staining based flow cytometry (reference value: 1.29%); assay type: functional
[12] = test system: OCI-Ly1; assay: Induction of apoptosis in human OCI-Ly1 cells assessed as late apoptotic cells at 5 uM measured after 24 hrs by Annexin V-FITC/ Propidium iodide staining based flow cytometry (reference value: 0.548%); assay type: functional
[13] = test system: OCI-Ly1; assay: Induction of apoptosis in human OCI-Ly1 cells assessed as dead cells at 2 uM measured after 24 hrs by Annexin V-FITC/ Propidium iodide staining based flow cytometry (reference value: 0.365%); assay type: functional
[14] = test system: OCI-Ly1; assay: Induction of apoptosis in human OCI-Ly1 cells assessed as dead cells at 10 uM measured after 24 hrs by Annexin V-FITC/ Propidium iodide staining based flow cytometry (reference value: 0.365%); assay type: functional
[15] = test system: OCI-Ly1; assay: Induction of apoptosis in human OCI-Ly1 cells assessed as increase in cleaved PARP level at 2 to 5 uM measured after 12 hrs by Western blot analysis; assay type: functional, cell-based; conditions: dose 2-5 µM
Method in brief: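 HBL1, TMD8 or OCI-LY1 cells were exposed to DMSO or compound for 12 h. Cleaved PARP and caspase-3 were probed by western blot with HRP-conjugated secondary antibodies and chemiluminescent detection. Each lane held 20−75 μg total protein.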

[16] = Half life in CD-1 mouse at 1 mg/kg, ip by LC-MS/MS analysis; assay type: ADME, organism-based; conditions: in vivo
Method in brief: (§2)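 Compound formulated in 5% DMSO + 5% Tween-80 in 90% saline and given to male ICR (CD-1) mice (n = 9) at 10 mg/kg po, 1 mg/kg ip or 1 mg/kg iv. Blood was drawn via the jugular vein at set time points and held on ice. Plasma was separated by centrifugation and stored at −80 °C before PK parameters were derived.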

[17] = Half life in CD-1 mouse at 1 mg/kg, iv by LC-MS/MS analysis; assay type: ADME, organism-based; conditions: in vivo; method in brief: as §2
[18] = Tmax in CD-1 mouse at 10 mg/kg, po by LC-MS/MS analysis; assay type: ADME, organism-based; conditions: in vivo
Method in brief: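 Male ICR (CD-1) mice (n = 9). Compound formulated in 5% DMSO + 5% Tween-80 in 90% saline and dosed 10 mg/kg po, 1 mg/kg ip or 1 mg/kg iv. Blood drawn from the jugular vein at set time points and held on ice. Plasma separated by centrifugation and stored at −80 °C before parameter derivation.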

[19] = Cmax in CD-1 mouse at 10 mg/kg, po by LC-MS/MS analysis; assay type: ADME, organism-based; set-up: route oral, dose 10 mg/kg; conditions: in vivo; method in brief: as §2
[20] = AUC (0 to t) in CD-1 mouse at 1 mg/kg, ip by LC-MS/MS analysis; assay type: ADME, organism-based; set-up: dose 1 mg/kg; conditions: in vivo; method in brief: as §2
[21] = AUC (0 to t) in CD-1 mouse at 1 mg/kg, iv by LC-MS/MS analysis; assay type: ADME, organism-based; set-up: dose 1 mg/kg; conditions: in vivo; method in brief: as §2

COc1ccc(OC)c(NC(=O)c2sc(=S)n(-c3ccc(C(F)(F)F)cc3)c2NC(=O)CCl)c1
IC50 [1]: 5300 nM
GI50 [2]: 1000 nM
GI50 [3]: 400 nM
Activity [4]: 1.8%
Activity [5]: 58.9%
Activity [6]: 53.1%
Activity [7]: 2.54%
Activity [8]: 0.422%
Activity [9]: 0.625%
viability at 5 µM [10]: 97.4%
Activity [11]: 2.65%
Activity [12]: 0.774%
Activity [13]: 0.011%
Activity [14]: 0.337%
Activity [15]: inactive
half-life [16]: 4.5 h
half-life [17]: 4.6 h
Tmax [18]: 3 h
Cmax [19]: 1530 ng/mL
AUC(0-t) [20]: 732 ng·h/mL
AUC(0-t) [21]: 1010 ng·h/mL
